“Also recorded” adds a separate entry of the source. Marks after values point to notes of the source that are not given here.

The source of these data is PMC9303630 (Journal of Clinical Pharmacology, 2021).

The conditions of series [1]: cited from earlier work.
For series [2] the following is noted: cited from earlier work. The source holds these as a separate data set.
The nature of series [3]: Safety and tolerability in the hepatic impairment study. Type of series: in vivo, human.
For series [4] the following is noted: not assessed in this study; cited from earlier work.
The subject of another series is P‐glycoprotein (P‐gp). To be noted: cited from earlier work.
A short description of series [5]: Phase 1 open-label single-dose hepatic impairment PK study of ipatasertib. It counts as in vivo, human. To be noted: for tlast: 100 mg ipatasertib single oral, median (min-max); for AUC0‐∞, Test/Reference geometric mean ratio / Cmax, Test/Reference geometric mean ratio: (90%CI) where printed. Summed up:
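Open-label, parallel-group design: subjects with mild, moderate or severe hepatic impairment (Child-Pugh or NCI-ODWG) vs matched normal-function controls. Single oral 100 mg dose with 240 mL water after ≥8 h fast, then fasting ≥4 h. Plasma was sampled predose to day 15 for parent and M1, assayed with stable-labeled internal standards. Log-transformed AUC0‐∞ and Cmax were compared test vs reference with back-transformed geometric mean ratios and 90% CIs.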

The conditions of series [6]: once daily; combination setting; patients with solid tumors; cited from earlier work.
The test system of a further series is CYP3A4. As to conditions: cited from earlier work.
The conditions of series [7]: radiolabeled ipatasertib; ref data on file; cited from earlier work.
For series [8] the following is noted: 100-mg dose of ipatasertib coadministered with itraconazole; cited from earlier work.
[9] abbreviates: Mild vs normal, Child-Pugh, listed as ipatasertib.
The mark [10] stands for this setting: Mild vs normal, NCI-ODWG, listed as ipatasertib.
The mark [11] stands for this setting: Moderate vs normal, Child-Pugh, listed as ipatasertib.
Where [12] appears, read: Moderate vs normal, NCI-ODWG, listed as ipatasertib.
[13] abbreviates: Severe vs normal, Child-Pugh, listed as ipatasertib.
The mark [14] stands for this setting: Severe vs normal, NCI-ODWG, listed as ipatasertib.
[15] abbreviates: moderate or severe hepatic impairment, either method of classification.

Consider `CCN(CC)CCNC(=O)c1c(C)[nH]c(/C=C2\C(=O)Nc3ccc(F)cc32)c1C` [sunitinib], for which, in [1], the “exposure in subjects with normal and mildly impaired hepatic function” value (“exposure in subjects” for short) is “comparable exposure”.
For the compound `CC1(C)CCC(CN2CCN(c3ccc(C(=O)NS(=O)(=O)c4ccc(NCC5CCOCC5)c([N+](=O)[O-])c4)c(Oc4cnc5[nH]ccc5c4)c3)CC2)=C(c2ccc(Cl)cc2)C1` [venetoclax], the “exposure in subjects” value in series [1] is “comparable exposure”.
By Tmax is commonly meant the time from dosing to the highest level. Regarding `CC(C)NC[C@@H](C(=O)N1CCN(c2ncnc3c2[C@H](C)C[C@H]3O)CC1)c1ccc(Cl)cc1` [Ipatasertib], the “median half‐life (t1/2)” value in series [2] (400-mg dose in patients) is recorded as “≈ 45 hours”. For the same compound, in series [2] (single dose, doses of 100 to 800 mg, dose escalation study), the dose proportionality result is reported as “close to dose proportionality”. The “total AEs reported” value in series [3] (all 36 subjects) is reported as 12 AEs. Besides, in series [3] (in vivo), the “discontinuation due to AEs” value is listed as “no subjects were discontinued”. In addition, the AEs reported is 3 AEs in series [3] (mild hepatic impairment), 3 AEs in series [3] (moderate hepatic impairment), 1 AE in series [3] (normal hepatic function) and 5 AEs in [3] (severe hepatic impairment). Moreover, the “subjects with AEs” value in series [3] (mild hepatic impairment) worked out at 2 subjects; in series [3] (moderate hepatic impairment), 3 subjects; in series [3] (normal hepatic function), 1 subject; in series [3] (severe hepatic impairment), 3 subjects. Further, the “AE of orthostatic hypotension assessed as severe (grade 3)” value in series [3] (one subject with moderate hepatic impairment) worked out at 1 AE. Further, the “overall safety and tolerability” value in series [3] (single oral dose of 100 mg, normal hepatic function and hepatic impairment) is “generally safe and well tolerated”. In addition, the “overall mean percentage unbound in human plasma” value in series [4] is given as 63.6%. Also, in the series with P‐glycoprotein (P‐gp), the “substrate of P‐glycoprotein (P‐gp)” value is reported as “substrate”. For the same compound, the tlast in [5] (Child-Pugh, Healthy (N = 13)) was 120.0 (72.0‐120.4) h; in [5] (Child-Pugh, Mild (N = 8)) it was 120.0 (48.0‐168.0) h; in [5] (Child-Pugh, Moderate (N = 8)), 216.0 (146.5‐334.5) ^b h; in [5] (Child-Pugh, Severe (N = 7)), 192.2 (167.7‐336.0) ^c h; in [5] (NCI-ODWG, Healthy (N = 21)) it was 120.0 (48.0‐240.0) h; in series [5] (NCI-ODWG, Mild (N = 5)), 144.1 (96.0‐168.0)^c h. For the same compound, the tlast was 240.8 (168.0‐334.5)^c h in [5] (NCI-ODWG, Moderate (N = 5)) and 216.4 (167.7‐336.0) h in series [5] (NCI-ODWG, Severe (N = 5)). Besides, the “systemic exposure compared to normal hepatic function” value in [5] (Child-Pugh mild hepatic impairment) is recorded as “comparable; also recorded: no appreciable difference”. Further, the “apparent plasma clearance lower than normal hepatic function” value in series [5] (Child-Pugh moderate) was “≈ 2.5 fold”; in [5] (Child-Pugh severe), “≈ 2.9 fold”. Besides, the “apparent volume of distribution lower than normal hepatic function” value in [5] (Child-Pugh moderate) is recorded as around 1.6 fold; in series [5] (Child-Pugh severe), around 2.1 fold. For the same compound, the entries for the “mean elimination t1/2 longer than normal hepatic function” value in series [5] (Child-Pugh moderate) and in [5] (Child-Pugh severe) were “≈ 1.7 fold” and around 1.5 fold, respectively. The entries for the “increase in systemic exposure (AUC0‐∞) compared to normal hepatic function” value in series [5] (Child-Pugh moderate hepatic impairment) and in series [5] (Child-Pugh severe hepatic impairment) were “≈ 2 fold” and around 3 fold, respectively. The “AUC0‐∞, Test/Reference geometric mean ratio” value was 89.5% in series [5] (Mild vs normal, Child-Pugh); 89.5 (65.1‐123.2) % in series [5] (setting [9]); 153.6% in [5] (Mild vs normal, NCI-ODWG); 153.6 (87.7‐269.2) % in series [5] (setting [10]); 261.5% in series [5] (Moderate vs normal, Child-Pugh); 261.5 (191.2‐357.5) % in series [5] (setting [11]). Also, the “AUC0‐∞, Test/Reference geometric mean ratio” value in series [5] (Moderate vs normal, NCI-ODWG) is 339.1%; in series [5] (setting [12]), 339.1 (241.7‐475.6) %; in series [5] (Severe vs normal, Child-Pugh), 298.1%; in [5] (setting [13]), 298.1 (228.4‐389.0) %; in series [5] (Severe vs normal, NCI-ODWG), 267.0%; in series [5] (setting [14]), 267.0 (195.6‐364.3) %. Moreover, the “Cmax, Test/Reference geometric mean ratio” value in series [5] (Mild vs normal, Child-Pugh) was 98.6%; in series [5] (setting [9]) it was 98.6 (52.8‐184.0) %; in series [5] (Mild vs normal, NCI-ODWG) it was 101.1%; in series [5] (setting [10]) it was 101.1 (35.9‐284.8) %; in [5] (Moderate vs normal, Child-Pugh), 184.1%; in series [5] (setting [11]) it was 184.1 (112.2‐302.0) %. For the same compound, the “Cmax, Test/Reference geometric mean ratio” value in series [5] (Moderate vs normal, NCI-ODWG) is reported as 198.1%; in series [5] (setting [12]) it was 198.1 (109.5‐358.4) %; in [5] (Severe vs normal, Child-Pugh), 163.8%; in [5] (setting [13]), 163.8 (86.4‐310.3) %; in series [5] (Severe vs normal, NCI-ODWG), 155.2%; in series [5] (setting [14]) it was 155.2 (70.7‐340.9) %. In addition, the “AUC0‐∞ higher than normal hepatic function” value in series [5] (NCI-ODWG mild) is on record as “≈ 1.5 fold”. In addition, the “Cmax compared to normal hepatic function” value in [5] (NCI-ODWG mild) is reported as “similar”. Besides, in [5] (human, plasma, po, 100 mg, median tmax, across all the groups, single oral 100-mg dose, Child-Pugh), the Tmax lay in the range of 30 to 60 min. In series [5] (setting [15]), the “AUC0‐∞ increase compared to normal hepatic function” value is around 3 fold. Besides, the “Cmax increase compared to normal hepatic function” value in series [5] (setting [15]) is listed as “≈ 2 fold”. Further, the maximum tolerated dose in series [6] is given as 400 mg. The “substrate of CYP3A4” value with CYP3A4 is “sensitive substrate”. In series [7], the “parent drug eliminated in urine” value is “≈ 8%”. Moreover, the “total administered dose eliminated in urine” value in series [7] was “≈ 19%”. Also, the “increase of ipatasertib exposures with itraconazole” value in series [8] is “≈ 5 fold”.
Turning to `O=C(c1ccc(F)c(F)c1Nc1ccc(I)cc1F)N1CC(O)([C@@H]2CCCCN2)C1` [cobimetinib], the “exposure in subjects” value in series [1] is “comparable exposure”.
For `COc1cc2ncnc(Nc3ccc(F)c(Cl)c3)c2cc1NC(=O)/C=C/CN1CCCCC1` [dacomitinib], the “exposure in subjects” value in [1] is reported as “comparable exposure”.
